Paper PMC10404122 (Drug Design, Development and Therapy, 2023)

Tests used:
[1] = Population pharmacokinetic model; type: in vivo, human; details: ICU patients, iv, 304 samples from 108 patients, two-compartment model
Outline: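 NONMEM fit with FOCE with interaction. One- vs two-compartment chosen by goodness-of-fit plots. Covariates tested: sex, age, weight, ALB, Scr, Cockcroft-Gault Ccr, CKD-EPI eGFR, CRRT, APACHE II. Forward inclusion at P < 0.05 (ΔOFV −3.84), backward elimination at P < 0.001 (ΔOFV −10.828). Robustness checked with 1000 bootstrap resamples (median, 2.5–97.5 percentiles). VPC, NPDE and external-set MPE/RMSE also run.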

[2] = Stability of plasma samples; type: in vitro ADME; details: human plasma (EDTA), −20 °C, HPLC-MS/MS of A2-2
[3] = cited from earlier work
[4] = cited from earlier work; remark: listed apart in the source
[5] = plasma concentration; cited from earlier work

With teicoplanin the “Q, inter-compartmental clearance, final model estimate” value [1] was 3.08 L/h, the “Vc, volume of the central compartment, final model estimate” value [1] was 14.4 L and the “Vp, volume of the peripheral compartment, final model estimate” value [1] was 51.6 L. The “time for which plasma samples were found to be stable” value [2] was “at least 41 days”, the “patients in whom the standard dosing regimen was insufficient to achieve 10 mg/L” value ([3]; 400 mg q12h×3, 400 mg qd, within the initial three days) was “more than 50%” and the elimination half-life [3] was 169 h. For the same substance, the “plasma protein binding rate” value [4] was “over 90%” and the “concentration inducing adverse effects: thrombocytopenia” value [5] was ≥ 40000 ng/mL.
